# Results from ChEMBL document CHEMBL4513216, “Probing the Open Global Health Chemical Diversity Library for Multistage-Active Starting Points for Next-Generation Antimalarials” (ACS Infect Dis, 2020).
# Assay: Toxicity liver stage against HepG2, at 10uM
# Assay type: cell-based
# Design: test concentration 10 uM, cell line HepG2-A16-CD81EGFP
# Settings: human, HepG2-A16-CD81EGFP cells; read-out: INHIBITION
# Method in brief: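 Uninfected HepG2-A16-CD81EGFP cells, 3 × 10^3 per well, 1536-well, plated on prespotted compound at 10 μM final, parasite-free screening media added to match infected plates; puromycin 10 μM positive, DMSO 0.5% negative; run in parallel with 48 h PbLuc assay at 37 °C, 5% CO2; viability by CellTiter-Glo luminescence, normalized to controls.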
row,Compound,cytotoxicity at 10 µM [%]
1,O=C(N1CCOCC1)N1CCc2ncc(CN3CCCCC3)n2CC1,-87.7
2,COc1nn(C)c2c1CCCN(C(=O)c1c[nH]cn1)C2,-100
3,Cc1ccc2nc(C)cc(NCCNS(=O)(=O)c3cn(C)nc3C)c2c1,8.06
4,CC(=O)N(Cc1ccc(NCc2cnn(C(C)(C)C)c2)cc1)C(C)C,-3.44
5,Cc1ccc(S(=O)(=O)N(C)CC(C)O)c(F)c1 (stereo not given),-11.4
6,Cc1nc(NCCC23CCCN2CCC3)cc(C2CCNCC2)n1,8.37
7,CO[C@H]1CCN(S(=O)(=O)c2cn(C)cn2)[C@H]1Cc1cccnc1,-9.31
8,COc1cc(C)nc(N2CCN(C(=O)CN(C)C(C)C)CC2)n1,-14.6
9,CC(C)NC1CCc2c(ccc(=O)n2CCN(C)C)C1 (stereo not given),-1.7
10,CN(C)CCCNC(=O)c1cc(Br)c2c(c1)OCCO2,13.3
11,CCN(C)Cc1cccc(CNC(=O)CSCc2ccccn2)c1,1.61
12,Cc1cccc(NCC(=O)NC2(C#N)CCCC2)c1C(=O)N1CCCC1,-0.69
13,Cc1ccc(C)c(NC(=O)C(C)N2CCCN(c3nccs3)CC2)c1 (stereo not given),-19.8
14,Cc1cc(=O)[nH]c(-n2nc(C3CC3)cc2N)n1,-4.84
15,CC(C)C(=O)N1CCC(n2nc(-c3ccco3)ccc2=O)CC1,-2.44
16,Cc1noc(-c2ccc(N3CCCC(C(=O)N4CCSCC4)C3)nc2)n1 (stereo not given),-2.45
17,CCN(CC(=O)NC(C)C)S(=O)(=O)N1CCC(C)C1 (stereo not given),-3.26
18,CCn1ncnc1CN1CCC(CNC(=O)c2cccc(C)c2)C1 (stereo not given),-2.59
19,COc1ccc(CNC(=O)N2CCN(C)[C@@H]3CS(=O)(=O)C[C@@H]32)cc1,8.64
20,O=C(C1CCC1)N1CCCC1c1nnc2n1CCCCC2 (stereo not given),1.26
21,N#CCCCOc1cccnc1NC(=O)Cc1ccccc1F,-2.27
22,Cc1nnc2n1CCN(C(=O)CN1C(=O)C(C)Oc3ccccc31)C2 (stereo not given),-0.905

row,Compound,cytotoxicity at 10 µM [%]
1,CC(C)NC(=O)N1CCN(S(=O)(=O)C2CC2)CC2(CC(=O)N(C)C2)C1 (stereo not given),1.11
2,Cc1nc(NCCSc2nnc(C)s2)c2cccnc2n1,-0.125
3,COC(=O)C1CCN(C(=O)Nc2cc(-n3cccc3)ccc2F)CC1,5.44
4,Cc1noc(C)c1-c1nc(C2CCCN(CCC(N)=O)C2)ccc1CO (stereo not given),-2.66
5,CCN(C)S(=O)(=O)NCC1(c2ccccc2Br)CC1,1.22
6,Cc1c(C(=O)N(C)CC(F)(F)F)nnn1-c1ccccc1Cl,-1.58
7,CN1CCN(C(=O)c2n[nH]c3c2CN(Cc2nccs2)CC3)CC1,-144
8,CN(C)Cc1cncc2c1CCN(C1CCOCC1)C2,11.1
9,CC(C)=CCN1CCN(Cc2nc3ccccc3[nH]2)[C@H]2CS(=O)(=O)C[C@H]21,-132
10,Cc1cc(C(=O)N2C[C@@H]3CC[C@H]2CN(C)C3)ccc1Cl,-8.23
11,Cn1cnc2c1C(COCC1CCOCC1)CN(C(=O)c1ccco1)C2 (stereo not given),-75.5
12,Cc1cccnc1CN1CCN(C(=O)c2cnn(C(C)C)c2)CC1,0.616
13,CC(C)(C)c1nc(CN2CCCC(Cn3cncn3)C2)cs1 (stereo not given),-4.54
14,COc1ccccc1C(NC(=O)C1CCCC1)c1noc(C)n1 (stereo not given),-2.17
15,CN(C)S(=O)(=O)N1CC(c2nc(-c3ccsc3)no2)C1,-6.6
16,Cn1ccnc1CN1CCC(c2ccnc(-c3cccc(O)c3)c2)C1 (stereo not given),6.52
17,Cc1n[nH]c(C)c1CNC(=O)N1CCCC(Cc2nccn2C)C1 (stereo not given),-19.2
18,COCC1c2nnn(CC3CC3)c2CCN1C(=O)c1cc(C)on1 (stereo not given),-132
19,COc1ccc2c(c1)C(=O)NC1(CC2)CCN(Cc2ccc(F)cc2)C1 (stereo not given),8.16
20,Cc1cc(CNc2cc(-c3ccoc3C)nn2CCO)c(C)o1,-0.598
21,Cc1occc1C(=O)N1CCN2C[C@H](Oc3cccnc3)C[C@H]2C1,-4.15
22,CCC(C)(CNC(=O)Nc1nccs1)N1CCOCC1 (stereo not given),-6.46

row,Compound,cytotoxicity at 10 µM [%]
1,CCN1CCC2(CC1)CC(CC(=O)N(C)C)c1ccc(F)cc12 (stereo not given),-98.6
2,Cc1ccc(CN2CCN(CC(=O)N(C)C)[C@@H]3CS(=O)(=O)C[C@@H]32)cc1C,1.18
3,Cc1ccc(S(=O)(=O)N2CC(C)Oc3ncccc32)c(F)c1 (stereo not given),3.43
4,CN(Cc1ccc(Cl)cc1)C(=O)Nc1cnn(CC(N)=O)c1,-17.6
5,Cc1noc(C)c1CN1CC[C@H]2O[C@@H](C(=O)N3CCCC3)CC[C@H]21,3.35
6,Cc1cc(=O)n2nc(CNc3cc(Cl)ccc3C)nc2[nH]1,-5.64
7,Cc1cc(C)n(C2CCCN(C(=O)CCOc3cccc(F)c3)C2)n1 (stereo not given),-5.56
8,Cc1ccc(CCc2nc(C3CCOC3)no2)o1 (stereo not given),3.04
9,Cc1nc(CN2CCC3(CCCN(Cc4ccoc4)C3)C2=O)cs1 (stereo not given),-0.142
10,Fc1cnc(N2CCCC3(CN(Cc4ccncc4)CCO3)C2)nc1 (stereo not given),3.34
11,Cn1cccc1C(=O)N1CCCC(Cn2cc(CO)nn2)C1 (stereo not given),1.85
12,N#Cc1ccc(OCCOc2ccccc2C(=O)N2CCOCC2)cc1,-7.38
13,Cc1cnn(C2CN(CC(=O)NCC3(c4ccccc4)CCC3)C2)c1,-4.2
14,COCCN(Cc1ccc(C)cc1)Cc1c[nH]cn1,-42.3
15,CC(=O)c1ccc(Cl)c(Cl)c1OCC(=O)NC(N)=O,7.49
16,CCN(CCC1CCN(C(=O)NCc2nncn2CC)CC1)CC1CC1,-2.75
17,CCOc1nc2cnccc2n(CC(=O)NCCc2ccccc2)c1=O,-6.29
18,Cc1nn(-c2ccccc2)nc1C(=O)N1CCCC1c1cnn(C)c1 (stereo not given),-0.857
19,CC(=O)c1cccc(OCC(=O)N(CC(C)C)C2CCN(C)CC2)c1,-17.6
20,COC(=O)c1ccc(S(=O)(=O)NC2CNC(=O)C2)cc1 (stereo not given),-7.27
21,COCCNC(=O)CN1CCN(c2nc(C)cs2)CC1,-13.2
22,Cc1nc[nH]c1CN1C[C@H]2CC[C@@H](C1)N(C(=O)c1cnn(C)c1)C2,2.42

row,Compound,cytotoxicity at 10 µM [%]
1,O=C(CCc1cn[nH]c1)N1C[C@H](CO)C[C@H](CN2CCOCC2)C1,2.72
2,c1csc(CN2CCCn3cnc(COCC4CC4)c3C2)c1,-74.6
3,COc1cccc(CN2CCCC2c2ccc[nH]2)c1 (stereo not given),-1.38
4,COCc1ncc(CN2CCC(Oc3ccccc3C)CC2)cn1,1.09
5,C1CC(c2noc(C3CC3)n2)CN(CCOCC2CC2)C1 (stereo not given),-8.91
6,OC(COCc1cccs1)CN1CCc2c(ncn2C2CC2)C1 (stereo not given),-4.29
7,CCc1nc2c(c(NC3CC3)n1)CCN(C(=O)Cc1nonc1C)CC2,2.8
8,Cc1ccn(-c2ccnc(N3CCSCC3)n2)n1,9.87
9,CCC(CN1CCCC1)NC(=O)C1(c2cccc(F)c2)CC1 (stereo not given),-5.72
10,CN1CC2(CCCN(Cc3ccc(Oc4ccccc4)cc3)C2)OC1=O (stereo not given),15.8
11,Cc1occc1C(=O)N1CCC2(CC1)CC(c1cccnc1)C(=O)N2C (stereo not given),-7.09
12,CSC(C)(C)CNC(=O)NCC[S+]([O-])c1ccccc1F (stereo not given),-11.6
13,Cc1ccsc1CCNC(=O)CCC(=O)NC1CCCC1,-2.98
14,COCCN1C[C@@H]2CC[C@H]1CN(C(=O)c1ccc(Cl)cc1)C2,-8.03
15,Cc1nc(-c2ccsc2)ccc1C(=O)NCCC(=O)N1CCCC1,-9.57
16,O=C1CCC(=O)N1CCn1nnc(-c2cccc(Cl)c2)n1,-5.05
17,CCCc1n[nH]c(C2CN(C(=O)c3n[nH]c4ccccc34)CCO2)n1 (stereo not given),-1.39
18,Cc1nc(C2(NCC(=O)NCCc3cccs3)CCCC2)no1,-2.18
19,CCc1nc(CNC(C)c2cccc(N3CCCC3=O)c2)cs1 (stereo not given),7.28
20,N#CCCN(CC1CCOC1)Cn1ccc(-c2ccccc2)n1 (stereo not given),-3.8
21,O=C(O)c1ccc2c(c1)C1(CCCCC1)CN2C(=O)c1ccnnc1,3.59
22,CC(C)N1CCC(c2nccnc2Nc2cnccn2)CC1,1.44

row,Compound,cytotoxicity at 10 µM [%]
1,COC(=O)c1ccn(COc2ccccc2Cl)n1,8.99
2,CCCC(O)CN1CCC(=O)N(CC)Cc2cc3c(cc21)OCO3 (stereo not given),-18.5
3,CCN1CC2(CCN(C(=O)C3CSC(C)(C)C(=O)N3)CC2)CC1=O (stereo not given),1.72
4,Cc1ccc(NC2CCN(C(=O)COCC(F)(F)F)CC2)nn1,6.38
5,O=C(c1ccnnc1)N1C[C@H](Oc2cccnc2)[C@H]2OCCC[C@H]21,-14.7
6,Cc1ccc(C(C)(C)CNC(=O)NC(C)Cn2cncn2)cc1 (stereo not given),3.09
7,COc1c(CNCc2cccnc2N2CCN(C)CC2)c(C)nn1C,-134
8,COC[C@@]12CCO[C@@H]1CCN(Cc1ccc(C)s1)C2,-91.9
9,COc1ccccc1N1CC(NC(=O)c2cc(C(C)C)nn2C)CC1=O (stereo not given),52.4
10,CC(C)=CCN1C[C@@H]2CC[C@H]1CN(C(=O)c1ccc(S(N)(=O)=O)cc1)C2,-5.96
11,NC(=O)CS(=O)(=O)Cc1ccc(F)cc1,-3.71
12,CC(C)(C)C1CC(=O)Nc2c1cnn2Cc1ccco1 (stereo not given),-2.17
13,Cc1ccncc1CN1CCOCC1c1[nH]ncc1C (stereo not given),1.78
14,Cc1cc2c(=O)n3c(nc2s1)CCN(C(=O)c1ccnn1C)CC3,-4.08
15,CNC(=O)N1CCc2nc(C(=O)NCc3cccc(OC)c3)sc2CC1,-84.2
16,CCC(O)CN(c1ccccc1)S(=O)(=O)c1cnc(C)s1 (stereo not given),-45.6
17,Cc1cccc(NS(=O)(=O)c2cc3c(c(C(=O)O)c2)OCCO3)c1,-3.44
18,COc1ncc(C2(O)CCN(Cc3cc(F)ccc3F)CC2)c(OC)n1,-16.1
19,Cc1nc(CN2C[C@@H]3CN(C(=O)c4cccn4C)C[C@@H]3C2)cs1,0.346
20,CC(C)(CNC(=O)c1ccco1)CNC(=O)c1ccco1,-3.97
21,COc1cccc(Cl)c1C(C(=O)O)N(C)Cc1c(C)n[nH]c1C (stereo not given),-1.89
22,O=C1C[C@@H]2CC[C@H](CN1)N2C1CCOCC1,-5.1
